Data as given in ChEMBL document CHEMBL1156517, “Targeting thyroid hormone receptor-beta agonists to the liver reduces cholesterol and triglycerides and improves the therapeutic index” (Proc Natl Acad Sci U S A, 2007).
Activity calls are given as the source filed them. No cut-off for these calls is given here.

Columns and labels:
Rattus norvegicus [1] = assay: Toxicity in Sprague-Dawley rat assessed as suppression of thyroid hormone axis measured by decrease in total […]-L-thyronine level at 3 mg/kg/day, po for 7 days; type: organism-based; set-up: route oral; details: in vivo, 168 h
Rattus norvegicus [2] = assay: Toxicity in Sprague-Dawley rat assessed as suppression of thyroid hormone axis measured by decrease in total 3,5,3',5'-tetraiodo-L-thyronine level at 3 mg/kg/day, po for 7 days; type: organism-based; set-up: route oral; details: in vivo, 168 h
Rattus norvegicus [3] = assay: Toxicity in Sprague-Dawley rat assessed as suppression of thyroid hormone axis measured by decrease in serum TSH level at 3 mg/kg/day, po for 7 days relative to control; type: organism-based; set-up: route oral; details: in vivo, 168 h
Rattus norvegicus [4] = assay: Toxicity in Sprague-Dawley rat assessed as suppression of thyroid hormone axis measured by decrease in TSH-beta mRNA level at 3 mg/kg/day, po for 7 days relative to control; type: organism-based; set-up: route oral; details: in vivo, 168 h
Rattus norvegicus [5] = assay: Toxicity in Sprague-Dawley rat assessed as suppression of thyroid hormone axis measured by decrease in total […]-L-thyronine level at 30 mg/kg/day, po for 7 days; type: organism-based; set-up: route oral; details: in vivo, 168 h
Rattus norvegicus [6] = assay: Toxicity in Sprague-Dawley rat assessed as suppression of thyroid hormone axis measured by decrease in total 3,5,3',5'-tetraiodo-L-thyronine level at 30 mg/kg/day, po for 7 days; type: organism-based; set-up: route oral; details: in vivo, 168 h
Rattus norvegicus [7] = assay: Toxicity in Sprague-Dawley rat assessed as suppression of thyroid hormone axis measured by decrease in serum TSH level at 30 mg/kg/day, po for 7 days relative to control; type: organism-based; set-up: route oral; details: in vivo, 168 h
Rattus norvegicus [8] = assay: Toxicity in Sprague-Dawley rat assessed as suppression of thyroid hormone axis measured by decrease in TSH-beta mRNA level at 30 mg/kg/day, po for 7 days relative to control; type: organism-based; set-up: route oral; details: in vivo, 168 h
Rattus norvegicus [9] = assay: Toxicity in Sprague-Dawley rat assessed as suppression of thyroid hormone axis measured by decrease in total […]-L-thyronine level at 300 mg/kg/day, po for 7 days; type: organism-based; set-up: route oral; details: in vivo, 168 h
Rattus norvegicus [10] = assay: Toxicity in Sprague-Dawley rat assessed as suppression of thyroid hormone axis measured by decrease in total 3,5,3',5'-tetraiodo-L-thyronine level at 300 mg/kg/day, po for 7 days; type: organism-based; set-up: route oral; details: in vivo, 168 h
Rattus norvegicus [11] = assay: Toxicity in Sprague-Dawley rat assessed as suppression of thyroid hormone axis measured by decrease in serum TSH level at 300 mg/kg/day, po for 7 days relative to control; type: organism-based; set-up: route oral; details: in vivo, 168 h
Rattus norvegicus [12] = assay: Toxicity in Sprague-Dawley rat assessed as suppression of thyroid hormone axis measured by decrease in TSH-beta mRNA level at 300 mg/kg/day, po for 7 days relative to control; type: organism-based; set-up: route oral; details: in vivo, 168 h
Rattus norvegicus [13] = assay: Toxicity in Sprague-Dawley rat assessed as suppression of thyroid hormone axis measured by decrease in total […]-L-thyronine level at 1000 mg/kg/day, po for 7 days; type: organism-based; set-up: route oral; details: in vivo, 168 h
Rattus norvegicus [14] = assay: Toxicity in Sprague-Dawley rat assessed as suppression of thyroid hormone axis measured by decrease in total 3,5,3',5'-tetraiodo-L-thyronine level at 1000 mg/kg/day, po for 7 days; type: organism-based; set-up: route oral; details: in vivo, 168 h
Rattus norvegicus [15] = assay: Toxicity in Sprague-Dawley rat assessed as suppression of thyroid hormone axis measured by decrease in serum TSH level at 1000 mg/kg/day, po for 7 days relative to control; type: organism-based; set-up: route oral; details: in vivo, 168 h
Rattus norvegicus [16] = assay: Toxicity in Sprague-Dawley rat assessed as suppression of thyroid hormone axis measured by decrease in TSH-beta mRNA level at 1000 mg/kg/day, po for 7 days relative to control; type: organism-based; set-up: route oral; details: in vivo, 168 h
Rattus norvegicus [17] = assay: Effect on body weight in Sprague-Dawley rat at 650 ug/kg/day, sc after 8 days; type: functional
Rattus norvegicus [18] = assay: Effect on food intake in Sprague-Dawley rat at 650 ug/kg/day, sc after 8 days; type: functional
Rattus norvegicus [19] = assay: Effect on fasting blood glucose level in Sprague-Dawley rat at 650 ug/kg/day, sc after 8 days by oral glucose tolerance test; type: functional
Rattus norvegicus [20] = assay: Effect on plasma insulin level in Sprague-Dawley rat at 650 ug/kg/day, sc after 8 days; type: functional
Rattus norvegicus [21] = assay: Effect on plasma fatty acid level in Sprague-Dawley rat at 650 ug/kg/day, sc after 8 days; type: functional
Mus musculus [22] = assay: Decrease in cholesterol level in wild-type C57BL/6 mouse at 5 mg/kg/day once daily for 7 days; type: functional, organism-based
Mus musculus [23] = assay: Decrease in cholesterol level in LDLR deficient C57BL/6 mouse at 0.5 mg/kg/day once daily for 7 days; type: functional, organism-based
Mus musculus [24] = assay: Decrease in cholesterol level in LDLR deficient C57BL/6 mouse at 5 mg/kg/day once daily for 7 days; type: functional, organism-based
Mus musculus [25] = assay: Decrease in cholesterol level in wild-type C57BL/6 mouse at 0.5 mg/kg/day once daily for 7 days; type: functional, organism-based
Rattus norvegicus [26] = assay: Effect on TSH-beta mRNA expression in po dosed Sprague-Dawley rat pituitary gland; type: functional, organism-based; details: TDE = time-dependent effect
Rattus norvegicus [27] = assay: Effect on type 1 iodothyronine deiodinase mRNA expression in po dosed Sprague-Dawley rat pituitary gland; type: functional, organism-based; details: TDE = time-dependent effect
In short: (§1)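 Killed 3, 8 and 24 h post-dose under 2.5% isoflurane. Pituitary and thyroid snap-frozen; liver, heart, soleus, spleen and kidney freeze-clamped. mRNA by quantitative real-time PCR, expressed as fold-change vs vehicle.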

Rattus norvegicus [28] = assay: Effect on type 1 iodothyronine deiodinase mRNA expression in po dosed Sprague-Dawley rat thyroid gland; type: functional, organism-based; details: TDE = time-dependent effect; in short: as §1
Rattus norvegicus [29] = assay: Effect on type 1 iodothyronine deiodinase mRNA expression in po dosed Sprague-Dawley rat spleen; type: functional, organism-based; details: TDE = time-dependent effect; in short: as §1
Rattus norvegicus [30] = assay: Effect on type 1 iodothyronine deiodinase mRNA expression in po dosed Sprague-Dawley rat kidney; type: functional, organism-based; details: TDE = time-dependent effect; in short: as §1
Rattus norvegicus [31] = assay: Toxic cardiac effect on Sprague-Dawley rat assessed as increase in heart rate at >= 0.065 mg/kg/day, po for 7 days; type: toxicity, organism-based; set-up: route oral; details: in vivo, 168 h
In short: (§2)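 Male SD rats (n = 6 per group) dosed daily by oral gavage for 7 days; vehicle group included. On day 7, rats anesthetized with isoflurane; catheter-tip transducer inserted into left ventricle via right carotid artery. LV pressure, LV dP/dt and heart rate (lead I ECG) recorded digitally. Systolic/diastolic aortic pressure taken by retracting catheter into proximal aorta.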

Rattus norvegicus [32] = assay: Toxic cardiac effect on Sprague-Dawley rat assessed as increase in first derivative of left ventricular pressure at >= 0.065 mg/kg/day, po for 7 days; type: toxicity, organism-based, Heart left ventricle; set-up: route oral; details: in vivo, 168 h; in short: as §2
Rattus norvegicus [33] = assay: Toxic cardiac effect on Sprague-Dawley rat assessed as increase in systolic aortic pressure at >= 0.065 mg/kg/day, po for 7 days; type: toxicity, organism-based; set-up: route oral; details: in vivo, 168 h; in short: as §2
Mus musculus [34] = assay: Effect on hepatic LDLR mRNA level in LDLR deficient C57BL/6 mouse at 0.5 mg/kg/day once daily for 7 days; type: functional
Mus musculus [35] = assay: Effect on hepatic LDLR mRNA level in wild-type C57BL/6 mouse at 0.5 mg/kg/day once daily for 7 days; type: functional
Rattus norvegicus [36] = organism: Rattus norvegicus; assay: Reduction in plasma cholesterol level in cholesterol fed Sprague-Dawley rat; type: functional
Rattus norvegicus [37] = assay: Effect on malic enzyme mRNA expression in po dosed Sprague-Dawley rat liver; type: functional, organism-based; details: TDE = time-dependent effect; in short: as §1
Rattus norvegicus [38] = assay: Effect on SREBP-1c mRNA expression in po dosed Sprague-Dawley rat liver; type: functional, organism-based; details: TDE = time-dependent effect
Rattus norvegicus [39] = assay: Effect on LDLR mRNA expression in po dosed Sprague-Dawley rat liver; type: functional, organism-based; details: TDE = time-dependent effect
Rattus norvegicus [40] = assay: Effect on type 1 iodothyronine deiodinase mRNA expression in po dosed Sprague-Dawley rat liver; type: functional, organism-based; details: TDE = time-dependent effect; in short: as §1
Rattus norvegicus [41] = assay: Effect on MHCbeta mRNA expression in po dosed Sprague-Dawley rat heart; type: functional, organism-based; details: TDE = time-dependent effect
Rattus norvegicus [42] = assay: Effect on type 1 iodothyronine deiodinase mRNA expression in po dosed Sprague-Dawley rat heart; type: functional, organism-based; details: TDE = time-dependent effect; in short: as §1
Rattus norvegicus [43] = assay: Effect on UCP3 mRNA expression in po dosed Sprague-Dawley rat muscle; type: functional, organism-based; details: Muscle tissue, TDE = time-dependent effect

How did the Activity (Rattus norvegicus [1]) turn out when `N[C@@H](Cc1cc(I)c(Oc2ccc(O)c(I)c2)c(I)c1)C(=O)O` [LIOTHYRONINE] was run?
Its Activity is 0.49 ng/mL.

And the Activity (Rattus norvegicus [2])?
The Activity was 37.3 ng/mL.

And the Activity (Rattus norvegicus [3])?
Its Activity is 0.57.

What about the Activity (Rattus norvegicus [4]) of the same compound?
The Activity was 0.93.

What about the Activity (Rattus norvegicus [5]) of the same compound?
Its Activity is 0.42 ng/mL.

And the Activity (Rattus norvegicus [6])?
The Activity was 4.2 ng/mL.

And the Activity (Rattus norvegicus [7])?
The Activity was 0.0139.

What about the Activity (Rattus norvegicus [8]) of the same compound?
The Activity was 0.14.

What about the Activity (Rattus norvegicus [9]) of the same compound?
Its Activity is 4.06 ng/mL.

And the Activity (Rattus norvegicus [10])?
The Activity was 1.43 ng/mL.

And the Activity (Rattus norvegicus [11])?
The Activity was 0.0031.

And the Activity (Rattus norvegicus [12])?
Its Activity is 0.0978.

What about the Activity (Rattus norvegicus [13]) of the same compound?
The Activity was 16.45 ng/mL.

And the Activity (Rattus norvegicus [14])?
Its Activity is 8.4 ng/mL.

And the Activity (Rattus norvegicus [15])?
The Activity was 0.001365.

What about the Activity (Rattus norvegicus [16]) of the same compound?
The Activity was 0.081.

What about the Activity (Rattus norvegicus [17]) of the same compound?
Its Activity is 4.3 g.

What about the Activity (Rattus norvegicus [18]) of the same compound?
Its Activity is 16.2%.

What about the Activity (Rattus norvegicus [19]) of the same compound?
Its Activity is 25 mg/dL.

And the Activity (Rattus norvegicus [20])?
Its Activity is 0.334 ng/mL.

What about the Activity (Rattus norvegicus [21]) of the same compound?
The Activity was 0.937 mM.

What about the Activity (Mus musculus [22]) of the same compound?
Its Activity is “Active”.

And the Activity (Mus musculus [23])?
The Activity was “inactive”.

What about the Activity (Mus musculus [24]) of the same compound?
Its Activity is “inactive”.

And the Activity (Mus musculus [25])?
The Activity was “Active”.

And the Activity (Rattus norvegicus [26])?
Its Activity is “tde”.

And the Activity (Rattus norvegicus [27])?
The Activity was “tde”.

What about the Activity (Rattus norvegicus [28]) of the same compound?
Its Activity is “tde”.

What about the Activity (Rattus norvegicus [29]) of the same compound?
Its Activity is “tde”.

And the Activity (Rattus norvegicus [30])?
Its Activity is “tde”.

And the Activity (Rattus norvegicus [31])?
The Activity was “Active”.

And the Activity (Rattus norvegicus [32])?
Its Activity is “Active”.

What about the Activity (Rattus norvegicus [33]) of the same compound?
Its Activity is “Active”.

And the Activity (Mus musculus [34])?
Its Activity is 9.5%.

What about the Activity (Mus musculus [35]) of the same compound?
Its Activity is -42.4%.

And the ED50 (Rattus norvegicus [36])?
The ED50 was 0.012 mg/kg.

And the Activity (Rattus norvegicus [37])?
The Activity was “tde”.

What about the Activity (Rattus norvegicus [38]) of the same compound?
The Activity was “tde”.

And the Activity (Rattus norvegicus [39])?
Its Activity is “tde”.

And the Activity (Rattus norvegicus [40])?
Its Activity is “tde”.

And the Activity (Rattus norvegicus [41])?
Its Activity is “tde”.

And the Activity (Rattus norvegicus [42])?
Its Activity is “tde”.

What about the Activity (Rattus norvegicus [43]) of the same compound?
Its Activity is “tde”.
